One block for each compound: values may come before it.
Assays:
CYP3A4 = CYP3A4 (Homo sapiens, UniProt P08684); test: Inhibition of CYP3A4 (unknown origin) at 100 uM relative to control; format: ADME
Mus musculus [1] = test: Antidiabetic activity in C57BKS db/db mouse assessed as blood glucose level at 50 mg/kg/day administered for 5 weeks followed by glucose challenge at 6 hrs starvation of post last dose measured immediately by OGTT (reference value: 25 +/- 1.2 mmol/L); format: functional
Summary of the method: (§1)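 C57BKS db/db mice received 5, 15 or 50 mg/kg/day for 5 weeks. Vehicle was 0.5% methylcellulose at 10 mL/kg/day. In week 5, mice were fasted 6 h and given an oral glucose load of 1.5 g/kg, then blood glucose was recorded over the glucose tolerance test. Data are mean ± SE, compared with Student's t-test.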

[2] = Half life in Sprague-Dawley rat at 20 mg/kg, iv; format: ADME, organism-based; parameters: dose 20 mg/kg, route intravenous; conditions: in vivo
Summary of the method: (§2)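 Sprague-Dawley rats were dosed orally or intravenously, and blood was sampled after dosing. Plasma was separated by centrifugation and deproteinized with methanol containing an internal standard. The supernatant was diluted with methanol, centrifuged again and quantified by LC/MS/MS.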

Mus musculus [3] = test: Antidiabetic activity in C57BKS db/db mouse assessed as blood glucose level at 50 mg/kg/day administered for 5 weeks followed by glucose challenge at 6 hrs starvation of post last dose measured at 90 mins by OGTT (reference value: 27.2 +/- 1.3 mmol/L); format: functional; summary of the method: as §1
Mus musculus [4] = test: Antidiabetic activity in C57BKS db/db mouse assessed as blood glucose level at 5 mg/kg/day administered for 5 weeks followed by glucose challenge at 6 hrs starvation of post last dose measured at 60 mins by OGTT (reference value: 30.2 +/- 1.5 mmol/L); format: functional; summary of the method: as §1
CYP2C9 = CYP2C9 (Homo sapiens, UniProt P11712); test: Inhibition of CYP2C9 (unknown origin) at 100 uM relative to control; format: ADME
Sequence of CYP2C9 (P11712 whole entry): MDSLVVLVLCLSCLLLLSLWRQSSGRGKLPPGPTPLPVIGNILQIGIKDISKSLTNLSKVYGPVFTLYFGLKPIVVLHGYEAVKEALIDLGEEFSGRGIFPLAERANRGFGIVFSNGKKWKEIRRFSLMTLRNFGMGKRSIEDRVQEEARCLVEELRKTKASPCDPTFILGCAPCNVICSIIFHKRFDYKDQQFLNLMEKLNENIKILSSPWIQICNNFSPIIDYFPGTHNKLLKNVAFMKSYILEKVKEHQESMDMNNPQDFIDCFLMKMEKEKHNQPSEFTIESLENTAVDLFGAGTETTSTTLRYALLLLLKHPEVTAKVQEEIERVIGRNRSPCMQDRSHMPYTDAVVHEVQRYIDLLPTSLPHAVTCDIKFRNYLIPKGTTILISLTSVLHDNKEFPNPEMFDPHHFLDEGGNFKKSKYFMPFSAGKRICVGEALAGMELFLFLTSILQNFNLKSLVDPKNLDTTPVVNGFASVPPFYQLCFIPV

Mus musculus [5] = test: Antidiabetic activity in C57BKS db/db mouse assessed as blood glucose level at 15 mg/kg/day administered for 5 weeks followed by glucose challenge at 6 hrs starvation of post last dose measured immediately by OGTT (reference value: 25 +/- 1.2 mmol/L); format: functional; summary of the method: as §1
[6] = Half life in Sprague-Dawley rat at 50 mg/kg, po; format: ADME, organism-based; parameters: dose 50 mg/kg, route oral; conditions: in vivo; summary of the method: as §2
[7] = Mean residence time in Sprague-Dawley rat at 50 mg/kg, po; format: ADME, organism-based; parameters: dose 50 mg/kg, route oral; conditions: in vivo; summary of the method: as §2
Mus musculus [8] = test: Antidiabetic activity in ICR mouse assessed as decrease in blood glucose AUC (0 to 120 mins) at 15 mg/kg administered for 30 mins prior to glucose challenge measured after 4 hrs by OGTT relative to vehicle-treated control; format: functional; parameters: scale not given: the % may be the effect or the level left
Summary of the method: (§3)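 ICR mice were fasted 16 h and given one dose in 0.5% methylcellulose vehicle (10 mL/kg). An oral glucose load of 2.5 g/kg followed; methods state 30 min after dosing, the figure legend 4 h.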

[9] = Mean residence time in Sprague-Dawley rat at 20 mg/kg, iv; format: ADME, organism-based; parameters: dose 20 mg/kg, route intravenous; conditions: in vivo; summary of the method: as §2
[10] = Apparent clearance in Sprague-Dawley rat at 20 mg/kg, iv; format: ADME, organism-based; parameters: dose 20 mg/kg, route intravenous; conditions: in vivo, read-out: CL(app) (converted); summary of the method: as §2
Mus musculus [11] = test: Antidiabetic activity in C57BKS db/db mouse assessed as blood glucose level at 15 mg/kg/day administered for 5 weeks followed by glucose challenge at 6 hrs starvation of post last dose measured at 30 mins by OGTT (reference value: 46.6 +/- 2.2 mmol/L); format: functional; summary of the method: as §1
Mus musculus [12] = test: Antidiabetic activity in C57BKS db/db mouse assessed as blood glucose level at 50 mg/kg/day administered for 5 weeks followed by glucose challenge at 6 hrs starvation of post last dose measured at 30 mins by OGTT (reference value: 46.6 +/- 2.2 mmol/L); format: functional; summary of the method: as §1
Mus musculus [13] = test: Antidiabetic activity in C57BKS db/db mouse assessed as blood glucose level at 50 mg/kg/day administered for 5 weeks followed by glucose challenge at 6 hrs starvation of post last dose measured at 120 mins by OGTT (reference value: 28.1 +/- 1.3 mmol/L); format: functional; summary of the method: as §1
Mus musculus [14] = test: Antidiabetic activity in C57BKS db/db mouse assessed as blood glucose level at 5 mg/kg/day administered for 5 weeks followed by glucose challenge at 6 hrs starvation of post last dose measured immediately by OGTT (reference value: 25 +/- 1.2 mmol/L); format: functional; summary of the method: as §1
Mus musculus [15] = test: Antidiabetic activity in C57BKS db/db mouse assessed as blood glucose level at 5 mg/kg/day administered for 5 weeks followed by glucose challenge at 6 hrs starvation of post last dose measured at 120 mins by OGTT (reference value: 28.1 +/- 1.3 mmol/L); format: functional; summary of the method: as §1
[16] = AUC (0 to infinity) in Sprague-Dawley rat at 20 mg/kg, iv; format: ADME, organism-based; parameters: time infinity, dose 20 mg/kg, route intravenous; conditions: plasma; summary of the method: as §2
[17] = Oral bioavailability in Sprague-Dawley rat at 50 mg/kg; format: ADME, organism-based; conditions: in vivo; summary of the method: as §2
Mus musculus [18] = test: Antidiabetic activity in C57BKS db/db mouse assessed as blood glucose level at 15 mg/kg/day administered for 5 weeks followed by glucose challenge at 6 hrs starvation of post last dose measured at 120 mins by OGTT (reference value: 28.1 +/- 1.3 mmol/L); format: functional; summary of the method: as §1
[19] = Tmax in Sprague-Dawley rat at 20 mg/kg, iv; format: ADME, organism-based; parameters: dose 20 mg/kg, route intravenous; conditions: in vivo; summary of the method: as §2
[20] = AUC (0 to t) in Sprague-Dawley rat at 50 mg/kg, po; format: ADME, organism-based; parameters: dose 50 mg/kg, route oral; conditions: plasma; summary of the method: as §2
[21] = AUC (0 to infinity) in Sprague-Dawley rat at 50 mg/kg, po; format: ADME, organism-based; parameters: time infinity, dose 50 mg/kg, route oral; conditions: plasma; summary of the method: as §2
Mus musculus [22] = test: Antidiabetic activity in C57BKS db/db mouse assessed as blood glucose level at 15 mg/kg/day administered for 5 weeks followed by glucose challenge at 6 hrs starvation of post last dose measured at 60 mins by OGTT (reference value: 30.2 +/- 1.5 mmol/L); format: functional; summary of the method: as §1
[23] = Tmax in Sprague-Dawley rat at 50 mg/kg, po; format: ADME, organism-based; parameters: dose 50 mg/kg, route oral; conditions: in vivo
Summary of the method: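 Sprague-Dawley rats dosed orally (i.v. arm run in parallel). Blood collected after dosing and centrifuged to plasma. Plasma deproteinized with methanol containing an internal standard, centrifuged, and the supernatant diluted in methanol and recentrifuged. Drug levels in the supernatant quantified by LC/MS/MS, and Tmax taken from the plasma concentration-time profile.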

Mus musculus [24] = test: Antidiabetic activity in C57BKS db/db mouse assessed as blood glucose level at 5 mg/kg/day administered for 5 weeks followed by glucose challenge at 6 hrs starvation of post last dose measured at 30 mins by OGTT (reference value: 46.6 +/- 2.2 mmol/L); format: functional; summary of the method: as §1
[25] = Cmax in Sprague-Dawley rat at 20 mg/kg, iv; format: ADME, organism-based; parameters: dose 20 mg/kg, route intravenous; conditions: in vivo; summary of the method: as §2
[26] = Cmax in Sprague-Dawley rat at 50 mg/kg, po; format: ADME, organism-based; parameters: dose 50 mg/kg, route oral; conditions: in vivo; summary of the method: as §2
Mus musculus [27] = test: Antidiabetic activity in ICR mouse assessed as decrease in blood glucose AUC (0 to 120 mins) administered for 30 mins prior to glucose challenge measured after 4 hrs by OGTT; format: functional, organism-based
Summary of the method: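 ICR mice fasted 16 h, then given a single dose of 15 or 50 mg/kg; vehicle 0.5% methylcellulose (10 mL/kg), LAF237 30 mg/kg as positive control. Oral glucose 2.5 g/kg given 30 min after dosing (legend says 4 h). Blood glucose read at 0, 15, 30, 60, 90, 120 min for AUC0–120. Mean ± SE, n = 10; Student's t-test.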

Mus musculus [28] = test: Antidiabetic activity in C57BKS db/db mouse assessed as blood glucose level at 5 mg/kg/day administered for 5 weeks followed by glucose challenge at 6 hrs starvation of post last dose measured at 90 mins by OGTT (reference value: 27.2 +/- 1.3 mmol/L); format: functional; summary of the method: as §1
Mus musculus [29] = test: Antidiabetic activity in C57BKS db/db mouse assessed as blood glucose level at 50 mg/kg/day administered for 5 weeks followed by glucose challenge at 6 hrs starvation of post last dose measured at 60 mins by OGTT (reference value: 30.2 +/- 1.5 mmol/L); format: functional; summary of the method: as §1
[30] = target: Voltage-gated inwardly rectifying potassium channel KCNH2 (Homo sapiens, UniProt Q12809); test: Inhibition of human ERG expressed in CHO-ZG cells after 20 mins by FluxOR thallium assay
Sequence of Voltage-gated inwardly rectifying potassium channel KCNH2 (Q12809 whole entry): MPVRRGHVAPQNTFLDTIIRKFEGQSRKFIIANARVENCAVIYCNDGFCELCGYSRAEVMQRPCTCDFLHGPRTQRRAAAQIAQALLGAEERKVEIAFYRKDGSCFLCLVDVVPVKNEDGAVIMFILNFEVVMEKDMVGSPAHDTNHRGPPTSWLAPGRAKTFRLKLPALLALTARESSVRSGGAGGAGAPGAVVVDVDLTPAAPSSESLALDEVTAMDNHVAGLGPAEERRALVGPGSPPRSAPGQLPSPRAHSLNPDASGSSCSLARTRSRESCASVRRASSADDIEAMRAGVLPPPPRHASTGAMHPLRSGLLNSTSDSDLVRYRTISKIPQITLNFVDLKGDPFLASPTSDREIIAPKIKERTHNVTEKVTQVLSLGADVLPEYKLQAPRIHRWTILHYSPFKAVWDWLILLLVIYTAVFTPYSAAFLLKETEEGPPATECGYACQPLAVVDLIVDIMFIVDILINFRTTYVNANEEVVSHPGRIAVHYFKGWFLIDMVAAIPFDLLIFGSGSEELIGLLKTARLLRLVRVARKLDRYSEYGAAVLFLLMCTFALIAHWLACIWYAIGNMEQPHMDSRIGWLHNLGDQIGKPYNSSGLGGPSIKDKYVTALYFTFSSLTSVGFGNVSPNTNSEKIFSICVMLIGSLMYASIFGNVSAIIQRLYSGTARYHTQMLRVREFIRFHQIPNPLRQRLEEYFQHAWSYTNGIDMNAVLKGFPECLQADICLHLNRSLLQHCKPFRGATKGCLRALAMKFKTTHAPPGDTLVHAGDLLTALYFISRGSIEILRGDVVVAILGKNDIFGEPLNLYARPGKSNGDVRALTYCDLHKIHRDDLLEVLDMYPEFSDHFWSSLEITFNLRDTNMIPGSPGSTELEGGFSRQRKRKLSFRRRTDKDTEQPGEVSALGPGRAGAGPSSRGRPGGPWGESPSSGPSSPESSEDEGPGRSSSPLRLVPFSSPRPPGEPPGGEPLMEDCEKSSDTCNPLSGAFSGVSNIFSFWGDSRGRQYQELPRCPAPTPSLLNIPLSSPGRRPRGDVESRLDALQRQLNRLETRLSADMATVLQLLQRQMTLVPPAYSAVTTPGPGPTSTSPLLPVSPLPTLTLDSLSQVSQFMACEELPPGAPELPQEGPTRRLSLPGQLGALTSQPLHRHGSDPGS

Mus musculus [31] = test: Antidiabetic activity in ICR mouse assessed as decrease in blood glucose AUC (0 to 120 mins) at 50 mg/kg administered for 30 mins prior to glucose challenge measured after 4 hrs by OGTT relative to vehicle-treated control; format: functional; parameters: scale not given: the % may be the effect or the level left; summary of the method: as §3
Mus musculus [32] = test: Antidiabetic activity in C57BKS db/db mouse assessed as blood glucose level at 15 mg/kg/day administered for 5 weeks followed by glucose challenge at 6 hrs starvation of post last dose measured at 90 mins by OGTT (reference value: 27.2 +/- 1.3 mmol/L); format: functional; summary of the method: as §1
[33] = AUC (0 to t) in Sprague-Dawley rat at 20 mg/kg, iv; format: ADME, organism-based; parameters: dose 20 mg/kg, route intravenous; conditions: plasma; summary of the method: as §2
Dipeptidyl peptidase 4 = Dipeptidyl peptidase 4 (Homo sapiens, UniProt P27487); test: Inhibition of recombinant his6-tagged DPP4 (unknown origin) expressed in baculovirus expression system using Ala-pro-AMC as substrate by fluorometric analysis
Sequence of Dipeptidyl peptidase 4 (P27487 whole entry): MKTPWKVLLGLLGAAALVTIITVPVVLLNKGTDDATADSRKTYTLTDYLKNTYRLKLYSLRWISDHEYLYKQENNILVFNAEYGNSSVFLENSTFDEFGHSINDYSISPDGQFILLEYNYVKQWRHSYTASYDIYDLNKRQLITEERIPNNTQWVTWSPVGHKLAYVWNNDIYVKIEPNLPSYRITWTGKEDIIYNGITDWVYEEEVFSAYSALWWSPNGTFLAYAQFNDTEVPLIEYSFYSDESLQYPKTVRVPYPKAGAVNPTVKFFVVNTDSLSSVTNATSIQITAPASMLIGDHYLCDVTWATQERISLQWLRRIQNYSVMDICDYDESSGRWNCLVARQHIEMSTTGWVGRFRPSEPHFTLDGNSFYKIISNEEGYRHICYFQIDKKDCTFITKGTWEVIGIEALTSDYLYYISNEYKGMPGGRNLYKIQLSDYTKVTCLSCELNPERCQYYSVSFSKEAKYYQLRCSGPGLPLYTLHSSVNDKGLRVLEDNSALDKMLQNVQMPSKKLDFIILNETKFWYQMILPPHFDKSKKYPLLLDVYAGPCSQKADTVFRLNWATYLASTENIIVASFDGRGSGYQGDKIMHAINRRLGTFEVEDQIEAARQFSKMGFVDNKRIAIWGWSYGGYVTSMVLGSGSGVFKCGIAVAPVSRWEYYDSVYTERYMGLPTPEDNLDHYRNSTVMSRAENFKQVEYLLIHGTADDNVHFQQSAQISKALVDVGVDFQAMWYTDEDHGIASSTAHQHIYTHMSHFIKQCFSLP

Homo sapiens [34] = species on record: Homo sapiens; test: Selectivity ratio of IC50 for recombinant his6-tagged DPP8 (unknown origin) to IC50 for recombinant his6-tagged DPP4 (unknown origin)
Summary of the method: (§4)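 His6-tagged DPP4, DPP8 and DPP9 were expressed in High Five insect cells by baculovirus and purified on Ni-NTA. Activity was followed continuously by fluorescence of AMC released from Ala-Pro-AMC (ex 355/em 460 nm). DPP4 ran at 50 pmol/L enzyme in HEPES pH 7.5 with 0.1 mg/mL BSA; DPP8 and DPP9 ran at pH 8.0. IC50s came from quadruplicate sigmoidal variable-slope fits, and the ratio is the IC50 ratio.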

Dipeptidyl peptidase 8 = Dipeptidyl peptidase 8 (Homo sapiens, UniProt Q6V1X1); test: Inhibition of recombinant his6-tagged DPP8 (unknown origin) expressed in baculovirus expression system using Ala-pro-AMC as substrate by fluorometric analysis
Sequence of Dipeptidyl peptidase 8 (Q6V1X1 whole entry): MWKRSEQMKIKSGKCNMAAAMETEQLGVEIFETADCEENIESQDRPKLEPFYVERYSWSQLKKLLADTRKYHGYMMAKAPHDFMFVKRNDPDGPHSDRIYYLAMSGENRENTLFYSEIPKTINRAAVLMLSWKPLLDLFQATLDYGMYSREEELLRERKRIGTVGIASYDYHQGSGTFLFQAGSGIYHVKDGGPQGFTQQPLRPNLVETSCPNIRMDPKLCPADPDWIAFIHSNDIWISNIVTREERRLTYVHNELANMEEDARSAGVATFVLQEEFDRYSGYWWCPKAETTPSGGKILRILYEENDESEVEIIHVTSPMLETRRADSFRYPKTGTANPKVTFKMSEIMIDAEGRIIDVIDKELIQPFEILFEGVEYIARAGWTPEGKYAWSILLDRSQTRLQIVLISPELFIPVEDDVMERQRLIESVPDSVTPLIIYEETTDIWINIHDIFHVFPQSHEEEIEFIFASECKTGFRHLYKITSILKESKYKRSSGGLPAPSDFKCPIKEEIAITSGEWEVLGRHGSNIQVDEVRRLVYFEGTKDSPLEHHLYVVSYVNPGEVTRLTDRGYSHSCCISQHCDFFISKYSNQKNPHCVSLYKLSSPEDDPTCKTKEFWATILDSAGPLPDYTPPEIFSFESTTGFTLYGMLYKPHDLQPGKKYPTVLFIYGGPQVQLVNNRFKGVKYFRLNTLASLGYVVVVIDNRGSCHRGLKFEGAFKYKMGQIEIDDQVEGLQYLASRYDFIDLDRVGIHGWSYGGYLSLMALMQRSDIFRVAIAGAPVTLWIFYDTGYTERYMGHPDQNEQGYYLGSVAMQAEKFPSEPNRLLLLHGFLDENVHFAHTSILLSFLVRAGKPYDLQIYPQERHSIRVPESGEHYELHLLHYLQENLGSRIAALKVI

Dipeptidyl peptidase 9 = Dipeptidyl peptidase 9 (Homo sapiens, UniProt Q86TI2); test: Inhibition of recombinant his6-tagged DPP9 (unknown origin) expressed in baculovirus expression system using Ala-pro-AMC as substrate by fluorometric analysis
Sequence of Dipeptidyl peptidase 9 (Q86TI2 whole entry): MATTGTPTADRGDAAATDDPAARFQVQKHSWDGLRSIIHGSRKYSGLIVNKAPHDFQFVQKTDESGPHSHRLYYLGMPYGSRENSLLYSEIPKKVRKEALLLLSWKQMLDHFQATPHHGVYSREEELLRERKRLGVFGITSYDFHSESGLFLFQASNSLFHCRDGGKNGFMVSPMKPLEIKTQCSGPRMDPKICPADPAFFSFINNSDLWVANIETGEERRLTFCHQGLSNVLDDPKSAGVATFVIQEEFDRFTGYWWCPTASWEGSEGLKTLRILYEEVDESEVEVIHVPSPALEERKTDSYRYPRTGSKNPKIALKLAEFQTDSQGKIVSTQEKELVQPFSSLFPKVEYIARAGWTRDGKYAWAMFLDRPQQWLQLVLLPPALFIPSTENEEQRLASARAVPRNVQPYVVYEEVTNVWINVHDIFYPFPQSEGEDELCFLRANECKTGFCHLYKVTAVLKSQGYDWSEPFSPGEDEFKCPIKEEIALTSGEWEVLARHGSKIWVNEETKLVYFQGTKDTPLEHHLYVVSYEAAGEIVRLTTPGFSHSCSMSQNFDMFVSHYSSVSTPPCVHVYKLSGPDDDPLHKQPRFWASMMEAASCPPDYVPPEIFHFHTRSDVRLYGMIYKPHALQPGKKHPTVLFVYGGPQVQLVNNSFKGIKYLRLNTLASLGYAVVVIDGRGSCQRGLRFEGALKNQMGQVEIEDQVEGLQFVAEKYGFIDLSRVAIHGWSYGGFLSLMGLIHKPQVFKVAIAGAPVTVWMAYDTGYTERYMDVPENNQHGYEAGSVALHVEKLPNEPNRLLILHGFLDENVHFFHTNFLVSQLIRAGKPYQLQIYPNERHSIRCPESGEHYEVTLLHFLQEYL

Homo sapiens [35] = species on record: Homo sapiens; test: Selectivity ratio of IC50 for recombinant his6-tagged DPP9 (unknown origin) to IC50 for recombinant his6-tagged DPP4 (unknown origin); summary of the method: as §4

Sequence of CYP3A4 (P08684 whole entry): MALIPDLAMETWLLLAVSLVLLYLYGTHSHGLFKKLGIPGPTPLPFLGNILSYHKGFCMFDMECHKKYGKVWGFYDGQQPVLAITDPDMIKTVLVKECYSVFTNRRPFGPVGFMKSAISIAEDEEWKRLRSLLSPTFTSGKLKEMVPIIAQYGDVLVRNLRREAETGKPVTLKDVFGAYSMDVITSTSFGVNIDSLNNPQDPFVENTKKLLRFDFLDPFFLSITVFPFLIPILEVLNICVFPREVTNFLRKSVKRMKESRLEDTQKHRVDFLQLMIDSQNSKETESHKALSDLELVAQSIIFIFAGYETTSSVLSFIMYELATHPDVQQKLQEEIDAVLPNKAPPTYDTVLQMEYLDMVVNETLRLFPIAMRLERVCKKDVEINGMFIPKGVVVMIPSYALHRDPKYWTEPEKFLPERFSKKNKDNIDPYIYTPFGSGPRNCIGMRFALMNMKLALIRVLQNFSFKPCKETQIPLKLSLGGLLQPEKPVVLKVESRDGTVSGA

- inhibition at 100 µM (CYP3A4): 7.4%
- half-life [2]: 2.27 h
- inhibition at 100 µM (CYP2C9): 11.2%
- half-life [6]: 1.45 h
- MRT [7]: 1.47 h
- MRT [9]: 1.48 h
- clearance [10]: 116 mL/min/kg
- AUC(0-inf) [16]: 2900 ng·h/mL
- bioavailability [17]: 37.8%
- Tmax [19]: 0.3 h
- AUC(0-t) [20]: 2730 ng·h/mL
- AUC(0-inf) [21]: 2840 ng·h/mL
- Tmax [23]: 0.3 h
- Cmax [25]: 2960 ng/mL
- Cmax [26]: 2710 ng/mL
- AUC(0-t) [33]: 2890 ng·h/mL
Structure (SMILES): N#C[C@@H]1C[C@H](F)CN1C(=O)[C@@H](N)Cc1cscn1
- Activity (Mus musculus [1]): 18.1 mmol/L
- Activity (Mus musculus [3]): 20.5 mmol/L
- Activity (Mus musculus [4]): 27.5 mmol/L
- Activity (Mus musculus [5]): 18 mmol/L
- Activity (Mus musculus [8]): 10.7%
- Activity (Mus musculus [11]): 41.3 mmol/L
- Activity (Mus musculus [12]): 38 mmol/L
- Activity (Mus musculus [13]): 20.4 mmol/L
- Activity (Mus musculus [14]): 21.5 mmol/L
- Activity (Mus musculus [15]): 24.5 mmol/L
- Activity (Mus musculus [18]): 20.6 mmol/L
- Activity (Mus musculus [22]): 21.8 mmol/L
- Activity (Mus musculus [24]): 45.1 mmol/L
- Activity (Mus musculus [27]): Dose-dependent effect
- Activity (Mus musculus [28]): 24.1 mmol/L
- Activity (Mus musculus [29]): 19.9 mmol/L
- IC50 [30]: 177 µM
- Activity (Mus musculus [31]): 12.8%
- Activity (Mus musculus [32]): 20.8 mmol/L

- IC50 (Dipeptidyl peptidase 4): 114 µM
- Ratio IC50 (Homo sapiens [34]): > 2.5
- IC50 (Dipeptidyl peptidase 8): > 288 µM
- IC50 (Dipeptidyl peptidase 9): > 288 µM
- Ratio IC50 (Homo sapiens [35]): > 2.5
Structure (SMILES): N#C[C@@H]1CCCN1C(=O)[C@@H](N)Cc1ccoc1

— ChEMBL document CHEMBL3124820, “Design, synthesis and biological evaluation of hetero-aromatic moieties substituted pyrrole-2-carbonitrile derivatives as dipeptidyl peptidase IV inhibitors” (Eur J Med Chem, 2014)
